In brackets after ≈: the same amount, converted by molar mass.
Key:
[1] = Inhibition of mitochondrial protein synthesis in rat H9c2 cells measured after 5 days by ELISA; type: cell-based; conditions: H9c2, 120 h
How it was run: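 H9C2 cells in DMEM with 10% FBS, seeded 1500/well. After 18 h, compound added at final 0.03–200 μM (3-fold series), then 5 days at 37 °C, 5% CO2; 0.5% DMSO negative control. MPS inhibition read by MitoBiogenesis In-Cell ELISA; IC50 calculated.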

[2] = test system: Mycobacterium tuberculosis; experiment: Antitubercular activity against Mycobacterium tuberculosis H37Rv incubated for 7 days by microplate alamar blue assay; type: functional; conditions: 168 h, time 7 day
How it was run: (§1)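 MIC determined by microplate alamar blue assay (MABA) following a published protocol.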

Vero = experiment: Cytotoxicity against African green monkey Vero cells assessed as reduction in cell viability measured after 48 hrs by MTT assay; type: cell-based; conditions: Chlorocebus sabaeus
How it was run: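 Cytotoxicity on Vero or HepG2 cells by MTT assay, run as previously reported.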

[3] = Cmax in Balb/c mouse at 25 mg/kg, po by LC-MS/MS analysis; type: ADME, organism-based; parameters: route oral, dose 25 mg/kg; conditions: in vivo
How it was run: (§2)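 Female BALB/c mice (20–25 g), five per route. Oral dose 25 mg/kg in 0.5% carboxymethyl cellulose; i.v. dose 2.5 mg/kg in 10% DMSO/physiological saline. Blood sampled 5 min–72 h after p.o. and 2 min–48 h after i.v. Analyte quantified by LC/MS/MS (ESI positive, C18, isocratic methanol/water). Parameters from non-compartmental analysis.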

[4] = Terminal half life in Balb/c mouse at 25 mg/kg, po by LC-MS/MS analysis; type: ADME, organism-based; conditions: in vivo, read-out: beta t1/2 (converted)
How it was run: (§3)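 Female BALB/c mice, 20-25 g, five per route. Dosed 25 mg/kg p.o. in 0.5% carboxymethyl cellulose or 2.5 mg/kg i.v. in 10% DMSO/saline. Blood sampled 5 min-72 h (p.o.) or 2 min-48 h (i.v.), quantified by LC/MS/MS with ESI+. Parameters by non-compartmental analysis; F = (AUCpo×dose_iv)/(AUCiv×dose_po)×100%.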

[5] = Tmax in Balb/c mouse at 25 mg/kg, po by LC-MS/MS analysis; type: ADME, organism-based; conditions: in vivo; how it was run: as §3
[6] = AUC (0 to t) in Balb/c mouse at 25 mg/kg, po by LC-MS/MS analysis; type: ADME, organism-based; parameters: dose 25 mg/kg; conditions: in vivo; how it was run: as §2
[7] = MRT (0 to infinity) in Balb/c mouse at 25 mg/kg, po by LC-MS/MS analysis; type: ADME, organism-based; conditions: in vivo; how it was run: as §2
[8] = AUC (0 to infinity) in Balb/c mouse at 25 mg/kg, po by LC-MS/MS analysis; type: ADME, organism-based; parameters: route oral, time infinity, dose 25 mg/kg; conditions: in vivo; how it was run: as §2
[9] = MRT (0 to t) in Balb/c mouse at 25 mg/kg, po by LC-MS/MS analysis; type: ADME, organism-based; conditions: in vivo; how it was run: as §2
[10] = Stability in CD-1 mouse liver microsome assessed as parent compound remaining at 1 uM measured after 30 mins in presence of NADPH by LC-MS/MS analysis; type: ADME; conditions: liver microsomes, read-out: Stabilty
How it was run: (§4)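 Liver microsomes (male CD-1 mouse or pooled human), 1 mg/mL protein, compound 1 µM, 37°C with shaking. Started with 1 mM NADPH or run without cofactor. Quenched with ice-cold ACN/MeOH containing internal standard. Parent quantified by LC-MS/MS; 30 min concentration normalised to time zero.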

[11] = Stability in CD-1 mouse liver microsome at 1 uM measured after 30 mins in absence of NADPH by LC-MS/MS analysis; type: ADME; conditions: microsomes, 0.5 h; how it was run: as §4
[12] = test system: Mycobacterium tuberculosis; experiment: Antitubercular activity against Mycobacterium tuberculosis isolate 12525 incubated for 7 days by microplate alamar blue assay; type: functional; conditions: isolate 12525, 168 h, time 7 day; how it was run: as §1
[13] = Mycobacterium tuberculosis, H37Rv, read-out: MIC

| SMILES | IC50 [1] | MIC [2, 13] | IC50 (Vero) | further results |
| --- | --- | --- | --- | --- |
| CC(=O)NC[C@@H]1OC(=O)N2c3cc(F)c(N4CCC(F)(F)CC4)cc3OC[C@@H]12 | 10.1 µM | 0.91 µg/mL (≈ 2.28 µM) | – | – |
| O=C(NC[C@@H]1OC(=O)N2c3cc(F)c(N4C5CCC4CSC5)cc3OC[C@@H]12)C1CCC1 | – | 0.97 µg/mL (≈ 2.17 µM) | 34.7 µg/mL (≈ 77.5 µM) | – |
| CC(=O)NC[C@@H]1OC(=O)N2c3cc(F)c(N4CCOCC4)cc3OC[C@@H]12 | 51.2 µM | 0.89 µg/mL (≈ 2.44 µM) | > 64 µg/mL | – |
| CC(=O)OC[C@@H]1OC(=O)N2c3cc(F)c(N4CCSCC4)cc3OC[C@@H]12 | – | > 1 µg/mL | – | – |
| CC(=O)NC[C@@H]1OC(=O)N2c3cc(F)c(N4CCS(=O)(=O)CC4)cc3OC[C@@H]12 | 26 µM | 0.93 µg/mL (≈ 2.25 µM) | – | Cmax [3]: 118 ng/mL; half-life [4]: 7.64 h; Tmax [5]: 1 h; AUC(0-t) [6]: 1250 ng·h/mL; MRT inf [7]: 14.3 h; AUC(0-inf) [8]: 1480 ng·h/mL; MRT last [9]: 10.3 h |
| NC[C@@H]1OC(=O)N2c3cc(F)c(N4CCSCC4)cc3OC[C@@H]12 | > 100 µM | – | 36 µg/mL (≈ 106 µM) | remaining at 0.5 h, 1 µM [10]: 15.8%; Stabilty [11]: Stable; MIC [2]: 0.03 µg/mL (≈ 0.0884 µM) |
| O=C(NC[C@@H]1OC(=O)N2c3cc(F)c(N4C5CCC4CSC5)cc3OC[C@@H]12)C1CC1 | – | 0.98 µg/mL (≈ 2.26 µM) | > 64 µg/mL | – |
| CC(=O)NC[C@@H]1OC(=O)N2c3cc(F)c(N4CCSCC4)cc3OC[C@@H]12 (racemic) | – | – | – | MIC [2]: 0.16 µg/mL (≈ 0.419 µM) |
| CC(=O)N(C)C[C@@H]1OC(=O)N2c3cc(F)c(N4CCSCC4)cc3OC[C@@H]12 | – | > 1 µg/mL | – | – |
| O=C1O[C@@H](Cn2ccnn2)[C@@H]2COc3cc(N4CC5(COC5)C4)c(F)cc3N12 | – | > 32 µg/mL | > 64 µg/mL | – |
| CC(C)C(=O)NC[C@@H]1OC(=O)N2c3cc(F)c(N4CCSCC4)cc3OC[C@@H]12 | > 100 µM | 0.1 µg/mL (≈ 0.244 µM) | – | remaining at 0.5 h, 1 µM [10]: 6.02%; Stabilty [11]: Stable |
| O=C1O[C@@H](CNc2ccon2)[C@@H]2COc3cc(N4CCSCC4)c(F)cc3N12 | > 100 µM | 0.03 µg/mL (≈ 0.0738 µM) | – | remaining at 0.5 h, 1 µM [10]: 0%; Stabilty [11]: Stable |
| O=C(NC[C@@H]1OC(=O)N2c3cc(F)c(N4C5CCC4CSC5)cc3OC[C@@H]12)c1ccncc1 | – | 2.83 µg/mL (≈ 6.01 µM) | > 64 µg/mL | – |
| O=C1O[C@@H](CO)[C@H]2COc3cc(N4CCSCC4)c(F)cc3N12 (racemic) | – | > 32 µg/mL | – | – |
| O=C(NC[C@@H]1OC(=O)N2c3cc(F)c(N4CCSCC4)cc3OC[C@@H]12)C1CC1 | > 100 µM | 0.03 µg/mL (≈ 0.0736 µM) | – | remaining at 0.5 h, 1 µM [10]: 15%; Stabilty [11]: Stable |
| NC[C@@H]1OC(=O)N2c3cc(F)c(N4CCSCC4)cc3OC[C@H]12 (racemic) | – | > 32 µg/mL | – | – |
| COC(=O)NC[C@@H]1OC(=O)N2c3cc(F)c(N4CCSCC4)cc3OC[C@@H]12 | > 100 µM | 0.03 µg/mL (≈ 0.0755 µM) | – | remaining at 0.5 h, 1 µM [10]: 3.59%; Stabilty [11]: Stable |
| CC(=O)NC[C@H]1OC(=O)N2c3cc(F)c(N4CCSCC4)cc3OC[C@H]12 | – | > 32 µg/mL | – | – |
| CC(=O)NC[C@@H]1OC(=O)N2c3ccc(N4CCSCC4)cc3OC[C@@H]12 | – | 0.79 µg/mL (≈ 2.17 µM) | > 64 µg/mL | – |
| O=C1O[C@@H](Cn2ccnn2)[C@@H]2COc3cc(N4CCSCC4)c(F)cc3N12 | > 100 µM | 0.23 µg/mL (≈ 0.588 µM) | – | remaining at 0.5 h, 1 µM [10]: 21.7%; Stabilty [11]: Stable |

| SMILES | IC50 [1] | MIC [2, 13] | IC50 (Vero) | further results |
| --- | --- | --- | --- | --- |
| O=C(NC[C@@H]1OC(=O)N2c3cc(F)c(N4CCSCC4)cc3OC[C@@H]12)c1ccncc1 | > 100 µM | 0.16 µg/mL (≈ 0.36 µM) | – | remaining at 0.5 h, 1 µM [10]: 20.8%; Stabilty [11]: Stable |
| CS(=O)(=O)NC[C@@H]1OC(=O)N2c3cc(F)c(N4CCSCC4)cc3OC[C@@H]12 | – | 3.9 µg/mL (≈ 9.34 µM) | – | – |
| O=C(NC[C@@H]1OC(=O)N2c3cc(F)c(N4CC5(COC5)C4)cc3OC[C@@H]12)C1CC1 | – | 3.09 µg/mL (≈ 7.66 µM) | – | – |
| COC(=O)NC[C@@H]1OC(=O)N2c3cc(F)c(N4C5CCC4CSC5)cc3OC[C@@H]12 | – | 1.68 µg/mL (≈ 3.97 µM) | > 64 µg/mL | – |
| O=C(NC[C@@H]1OC(=O)N2c3cc(F)c(N4CCSCC4)cc3OC[C@@H]12)C1CCC1 | 53.7 µM | 0.03 µg/mL (≈ 0.0712 µM) | – | remaining at 0.5 h, 1 µM [10]: 4%; Stabilty [11]: Stable |
| CO[C@H]1/C=C/O[C@@]2(C)Oc3c(C)c(O)c4c(O)c(c(/C=N/N5CCN(C)CC5)c(O)c4c3C2=O)NC(=O)/C(C)=C\C=C\[C@H](C)[C@H](O)[C@@H](C)[C@@H](O)[C@@H](C)[C@H](OC(C)=O)[C@@H]1C [RIFAMPIN] | – | – | – | MIC [12]: > 10 µg/mL |
| CC(=O)N(C[C@@H]1OC(=O)N2c3cc(F)c(N4CCSCC4)cc3OC[C@@H]12)C(C)=O | – | 0.34 µg/mL (≈ 0.803 µM) | > 64 µg/mL | – |
| O=C1O[C@@H](CNc2ccon2)[C@@H]2COc3cc(N4C5CCC4CSC5)c(F)cc3N12 | – | 2.52 µg/mL (≈ 5.83 µM) | > 64 µg/mL | – |
| CC(C)C(=O)NC[C@@H]1OC(=O)N2c3cc(F)c(N4C5CCC4CSC5)cc3OC[C@@H]12 | – | 1.48 µg/mL (≈ 3.4 µM) | > 64 µg/mL | – |
| O=C1O[C@@H](Cn2ccnn2)[C@@H]2COc3cc(N4C5CCC4CSC5)c(F)cc3N12 | – | > 32 µg/mL | > 64 µg/mL | – |
| NC[C@@H]1OC(=O)N2c3cc(F)c(N4CCSCC4)cc3OC[C@@H]12 (racemic) | – | – | – | MIC [2]: 0.1 µg/mL (≈ 0.295 µM) |
| O=C(NC[C@@H]1OC(=O)N2c3cc(F)c(N4CC5(COC5)C4)cc3OC[C@@H]12)C1CCC1 | – | 4.2 µg/mL (≈ 10.1 µM) | – | – |
| CC(=O)NC[C@@H]1OC(=O)N2c3cc(F)c(N4CCSCC4)cc3OC[C@H]12 (racemic) | – | > 32 µg/mL | – | – |
| CC(=O)NC[C@@H]1OC(=O)N2c3cc(F)c(N4CC5(COC5)C4)cc3OC[C@@H]12 | – | 3.92 µg/mL (≈ 10.4 µM) | – | – |
| CNC[C@@H]1OC(=O)N2c3cc(F)c(N4CCSCC4)cc3OC[C@@H]12 | – | > 32 µg/mL | 46.5 µg/mL (≈ 132 µM) | – |
| CC(=O)NC[C@@H]1OC(=O)N2c3cc(F)c(N4C5CCC4CSC5)cc3OC[C@@H]12 | – | 0.92 µg/mL (≈ 2.26 µM) | 58.5 µg/mL (≈ 144 µM) | – |
| O=C1O[C@@H](CO)[C@@H]2COc3cc(N4CCSCC4)c(F)cc3N12 (racemic) | – | 3.79 µg/mL (≈ 11.1 µM) | – | – |
| O=C(NC[C@@H]1OC(=O)N2c3cc(F)c(N4CCSCC4)cc3OC[C@@H]12)c1cnccn1 | > 100 µM | 0.12 µg/mL (≈ 0.269 µM) | 40.7 µg/mL (≈ 91.3 µM) | remaining at 0.5 h, 1 µM [10]: 6.85%; Stabilty [11]: Stable |
| O=C(NC[C@@H]1OC(=O)N2c3cc(F)c(N4C5CCC4CSC5)cc3OC[C@@H]12)c1cnccn1 | – | > 32 µg/mL | 9.53 µg/mL (≈ 20.2 µM) | – |

Reference: ChEMBL document CHEMBL4725282, “Discovery of a Conformationally Constrained Oxazolidinone with Improved Safety and Efficacy Profiles for the Treatment of Multidrug-Resistant Tuberculosis” (J Med Chem, 2020)
